Results as given in ChEMBL document CHEMBL4312015, “Design, synthesis and 3D-QSAR analysis of novel thiopyranopyrimidine derivatives as potential antitumor agents inhibiting A549 and Hela cancer cells” (Eur J Med Chem, 2020).
Activity calls are given as the source filed them. The rule behind the calls is not given here.

Tests used:
A549 [1] = test: Antiproliferative activity against human A549 cells assessed as inhibition of cell growth after 72 hrs by MTT assay; format: functional, cell-based; conditions: A549, 72 h
Method in brief: (§1)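 Cell lines from the Chinese Academy of Sciences cell collection, grown in 96-well plates with a range of compound concentrations for 72 h. Viability read by MTT, with AZD9291 as positive control. IC50 values are averages of three determinations per the methods section; table footnotes state an average of two separate determinations.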

HeLa [2] = test: Antiproliferative activity against human HeLa cells assessed as inhibition of cell growth after 72 hrs by MTT assay; format: functional, cell-based; method in brief: as §1
[3] = molecular target: T1, Epidermal growth factor receptor (Homo sapiens, UniProt P00533); test: Inhibition of wildtype EGFR (unknown origin) using biotin as substrate in presence of ATP by mobility shift assay based ELISA
[4] = molecular target: Epidermal growth factor receptor (Homo sapiens, UniProt P00533, L858R/T790M); test: Inhibition of EGFR T790M/L858R double mutant (unknown origin) using biotin as substrate in presence of ATP by mobility shift assay based ELISA
Homo sapiens = species: Homo sapiens; test: Selectivity ratio of IC50 for wildtype EGFR (unknown origin) to IC50 for EGFR T790M/L858R double mutant (unknown origin) by mobility shift assay based ELISA
NCI-H1975 [5] = test: Antiproliferative activity human NCI-H1975 cells harboring EGFR T790M/L858R double mutant assessed as inhibition of cell growth at 10 uM after 72 hrs by MTT assay relative to control; format: functional; conditions: NCI-H1975, 72 h
Method in brief: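 H1975 cells exposed to compound at a single 10 uM concentration. Growth inhibition rate read by MTT after 72 h in 96-well plates, with AZD9291 as positive control. Values are an average of two separate determinations.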

NCI-H1975 [6] = test: Antiproliferative activity against human NCI-H1975 cells harboring EGFR T790M/L858R double mutant assessed as inhibition of cell growth after 72 hrs by MTT assay; format: functional, cell-based; conditions: NCI-H1975, 72 h; method in brief: as §1
A549 [7] = test: Induction of apoptosis in human A549 cells assessed as viable cells at 0.057 uM after 24 hrs by AnnexinV-FITC/propidium iodide staining based FACSCalibur flow cytometry analysis (reference value: 94.42 %); format: functional; conditions: A549, 24 h, read-out: Activity
A549 [8] = test: Induction of apoptosis in human A549 cells assessed as early apoptotic cells at 0.057 uM after 24 hrs by AnnexinV-FITC/propidium iodide staining based FACSCalibur flow cytometry analysis (reference value: 3.51 %); format: functional
A549 [9] = test: Induction of apoptosis in human A549 cells assessed as late apoptotic cells at 0.057 uM after 24 hrs by AnnexinV-FITC/propidium iodide staining based FACSCalibur flow cytometry analysis (reference value: 1.74 %); format: functional
A549 [10] = test: Induction of apoptosis in human A549 cells assessed as necrotic cells at 0.057 uM after 24 hrs by AnnexinV-FITC/propidium iodide staining based FACSCalibur flow cytometry analysis (reference value: 0.33 %); format: functional
A549 [11] = test: Cell cycle arrest in human A549 cells assessed as accumulation at G0/G1 phase at 0.057 uM after 24 hrs by propidium iodide staining based FACSCalibur flow cytometry analysis (reference value: 74.31 %); format: functional
Method in brief: (§2)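 A549 cells seeded in 6-well plates for 24 h, then treated for 24 h; vehicle was 0.1% DMSO. Cells were harvested as single-cell suspensions, fixed in 70% ice-cold ethanol for 12 h, and stained with propidium iodide. DNA content was measured by flow cytometry. AZD9291 at 0.462 uM was included as reference.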

A549 [12] = test: Cell cycle arrest in human A549 cells assessed as accumulation at S phase at 0.057 uM after 24 hrs by propidium iodide staining based FACSCalibur flow cytometry analysis (reference value: 22.24 %); format: functional; method in brief: as §2
A549 [13] = test: Cell cycle arrest in human A549 cells assessed as accumulation at G2/M phase at 0.057 uM after 24 hrs by propidium iodide staining based FACSCalibur flow cytometry analysis (reference value: 3.45 %); format: functional; method in brief: as §2
HeLa [14] = test: Inhibition of EFGR protein expression in human HeLa cells after 24 hrs by Western blot analysis; format: functional, cell-based
Method in brief: (§3)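 HeLa cells treated for 24 h with graded compound concentrations, with AZD9291 as positive control. Whole-cell lysates were made in RIPA buffer and protein measured by BCA. Equal protein was run on 10% SDS-PAGE, transferred to PVDF on ice, and probed for EGFR, p-EGFR and GAPDH.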

[15] = molecular target: T1, Epidermal growth factor receptor; test: Inhibition of EFGR phosphorylation in human HeLa cells at 0.1 to 10 uM after 24 hrs by Western blot analysis; format: cell-based; method in brief: as §3

T1 sequence (P00533 whole entry): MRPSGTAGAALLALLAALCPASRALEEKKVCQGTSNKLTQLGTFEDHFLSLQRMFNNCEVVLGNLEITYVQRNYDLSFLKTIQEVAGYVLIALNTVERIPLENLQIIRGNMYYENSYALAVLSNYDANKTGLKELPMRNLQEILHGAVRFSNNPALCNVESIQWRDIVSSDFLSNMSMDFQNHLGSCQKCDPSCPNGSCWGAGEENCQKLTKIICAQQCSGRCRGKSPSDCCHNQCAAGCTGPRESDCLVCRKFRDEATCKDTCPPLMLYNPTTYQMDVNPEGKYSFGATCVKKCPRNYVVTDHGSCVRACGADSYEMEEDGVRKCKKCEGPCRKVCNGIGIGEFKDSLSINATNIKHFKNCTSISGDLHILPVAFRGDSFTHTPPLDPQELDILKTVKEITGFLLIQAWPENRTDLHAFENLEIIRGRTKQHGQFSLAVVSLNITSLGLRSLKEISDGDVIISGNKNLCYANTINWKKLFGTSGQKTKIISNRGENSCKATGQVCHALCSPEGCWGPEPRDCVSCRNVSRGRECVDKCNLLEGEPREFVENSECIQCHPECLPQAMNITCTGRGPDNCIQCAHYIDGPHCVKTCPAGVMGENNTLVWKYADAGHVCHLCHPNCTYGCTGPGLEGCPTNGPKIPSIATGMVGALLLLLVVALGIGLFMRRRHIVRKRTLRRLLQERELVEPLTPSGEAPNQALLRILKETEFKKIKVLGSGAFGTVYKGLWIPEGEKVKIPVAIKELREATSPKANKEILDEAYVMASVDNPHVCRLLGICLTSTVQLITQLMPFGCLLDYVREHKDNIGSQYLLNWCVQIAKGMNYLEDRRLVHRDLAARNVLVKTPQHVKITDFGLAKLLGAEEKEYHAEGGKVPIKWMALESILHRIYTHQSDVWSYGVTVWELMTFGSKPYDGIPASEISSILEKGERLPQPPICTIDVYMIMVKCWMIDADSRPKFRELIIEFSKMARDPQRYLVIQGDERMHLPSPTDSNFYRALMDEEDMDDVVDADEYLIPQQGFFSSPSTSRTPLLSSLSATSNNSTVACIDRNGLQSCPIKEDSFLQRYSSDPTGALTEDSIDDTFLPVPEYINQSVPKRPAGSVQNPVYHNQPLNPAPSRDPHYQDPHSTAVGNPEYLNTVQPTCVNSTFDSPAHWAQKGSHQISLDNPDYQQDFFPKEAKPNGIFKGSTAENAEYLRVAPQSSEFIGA
Chain of Epidermal growth factor receptor (Homo sapiens, UniProt P00533, L858R/T790M) (P00533 25-1210 T790M/L858R limits assumed): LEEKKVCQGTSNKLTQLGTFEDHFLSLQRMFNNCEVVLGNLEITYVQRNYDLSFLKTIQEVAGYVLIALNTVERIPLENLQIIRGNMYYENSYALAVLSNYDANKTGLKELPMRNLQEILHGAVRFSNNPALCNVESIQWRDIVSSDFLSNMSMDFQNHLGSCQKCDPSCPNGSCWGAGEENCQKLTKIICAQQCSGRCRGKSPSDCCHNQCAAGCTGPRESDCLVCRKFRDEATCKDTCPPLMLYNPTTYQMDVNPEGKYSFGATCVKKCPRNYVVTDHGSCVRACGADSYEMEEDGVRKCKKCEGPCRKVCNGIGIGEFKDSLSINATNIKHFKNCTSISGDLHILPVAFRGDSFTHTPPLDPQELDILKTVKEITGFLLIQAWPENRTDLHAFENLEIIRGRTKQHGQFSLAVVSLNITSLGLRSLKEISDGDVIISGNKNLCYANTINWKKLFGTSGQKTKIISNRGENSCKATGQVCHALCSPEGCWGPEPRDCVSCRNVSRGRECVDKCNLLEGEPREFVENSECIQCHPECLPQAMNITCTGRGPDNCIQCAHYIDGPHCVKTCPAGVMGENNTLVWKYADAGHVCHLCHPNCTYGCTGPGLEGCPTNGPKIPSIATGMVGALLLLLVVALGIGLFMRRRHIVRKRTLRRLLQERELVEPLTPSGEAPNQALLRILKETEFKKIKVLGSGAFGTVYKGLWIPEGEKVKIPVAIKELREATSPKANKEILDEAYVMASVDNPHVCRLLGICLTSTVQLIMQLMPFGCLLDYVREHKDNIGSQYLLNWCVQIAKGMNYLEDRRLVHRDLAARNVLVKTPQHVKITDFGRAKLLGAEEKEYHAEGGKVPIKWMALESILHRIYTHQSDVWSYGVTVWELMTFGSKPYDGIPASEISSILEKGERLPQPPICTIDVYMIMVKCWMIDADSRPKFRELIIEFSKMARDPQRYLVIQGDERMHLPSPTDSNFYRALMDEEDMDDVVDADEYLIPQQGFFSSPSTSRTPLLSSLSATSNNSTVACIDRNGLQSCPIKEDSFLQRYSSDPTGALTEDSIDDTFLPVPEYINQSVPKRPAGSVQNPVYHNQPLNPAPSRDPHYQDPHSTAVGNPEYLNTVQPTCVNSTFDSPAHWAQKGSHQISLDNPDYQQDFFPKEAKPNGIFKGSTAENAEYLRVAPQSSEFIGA

With `CCC/C=C\C(=O)Nc1cc(Nc2nc3c(c(-c4cn(C)c5ccccc45)n2)CS(=O)(=O)CC3)c(OC)cc1N(C)CCN(C)C` as the compound, how does the IC50 (A549 [1]) read?
The IC50 was 57 nM.

What about the IC50 (HeLa [2]; read-out: IC50) of the same compound?
Its IC50 is 104 nM.

What about the IC50 (HeLa [2]; read-out: pIC50 (converted)) of the same compound?
Its IC50 is 104 nM.

What about the IC50 [3] of the same compound?
The IC50 was over 2000 nM.

And the IC50 [4]?
The IC50 was 16 nM.

What about the Ratio IC50 (Homo sapiens) of the same compound?
The Ratio IC50 was over 125.

And the inhibition at 10 µM (NCI-H1975 [5])?
The inhibition at 10 µM was 99.5%.

What about the IC50 (NCI-H1975 [6]) of the same compound?
The IC50 was 916 nM.

And the viability at 0.057 µM (A549 [7])?
Its viability at 0.057 µM is 88.1%.

And the Activity (A549 [8])?
The Activity was 5.87%.

And the Activity (A549 [9])?
The Activity was 5.92%.

And the Activity (A549 [10])?
Its Activity is 0.08%.

And the Activity (A549 [11])?
Its Activity is 69.17%.

What about the Activity (A549 [12]) of the same compound?
The Activity was 20.2%.

What about the Activity (A549 [13]) of the same compound?
Its Activity is 10.63%.

And the inhibition (HeLa [14])?
Its inhibition is “Dose-dependent effect”.

What about the inhibition [15] of the same compound?
The inhibition was “inactive”.
